# In ChEMBL document CHEMBL1921710, “Anti-staphylococcal activity and β-lactam resistance attenuating capacity of structural analogues of (-)-epicatechin gallate” (2011):
# Activity calls are given as the source filed them. No cut-off for these calls is given here.
# Legend:
# Staphylococcus aureus [1] = assay: Antistaphylococcal activity against epidemic Staphylococcus aureus isolate 16 by CLSI broth microplate assay; format: functional
# Method in brief: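 MIC against MRSA clinical isolate EMRSA-16, measured by CLSI broth microplate dilution. Compounds were dissolved in 60% v/v EtOH, then diluted into broth.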
# Staphylococcus aureus [2] = assay: Potentiation of oxacillin-induced antistaphylococcal activity against epidemic Staphylococcus aureus isolate 16 at 12.5 ug/mL by CLSI broth microplate assay; format: functional, organism-based
# Method in brief: (§1)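 Oxacillin MIC against EMRSA-16 with the analogue held at a fixed concentration. Run in 96-well trays with about 10^4 CFU in 100 μl Mueller–Hinton broth containing 2% w/v NaCl. Compounds were dissolved in 60% v/v EtOH before dilution into broth.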
# Staphylococcus aureus [3] = assay: Potentiation of oxacillin-induced antistaphylococcal activity against epidemic Staphylococcus aureus isolate 16 at 6.25 ug/mL by CLSI broth microplate assay; format: functional, organism-based; method in brief: as §1
Structure (SMILES),MIC (Staphylococcus aureus [1]),Activity (Staphylococcus aureus [2]),Activity (Staphylococcus aureus [3])
Cc1onc(-c2ccccc2)c1C(=O)N[C@@H]1C(=O)N2[C@@H]1SC(C)(C)[C@@H]2C(=O)O [OXACILLIN],512 µg/mL,,
O=C(O[C@@H]1Cc2c(O)cc(O)cc2O[C@@H]1c1ccc(O)c(O)c1)c1cc(O)c(O)c(O)c1 [EPICATECHIN GALLATE],128 µg/mL,Active,
O=C(N[C@@H]1Cc2c(O)cc(O)cc2O[C@@H]1c1ccc(O)c(O)c1)c1cc(O)c(O)c(O)c1,,Active,
O=C(O[C@@H]1Cc2c(O)cc(O)cc2O[C@@H]1c1ccccc1)c1cc(O)c(O)c(O)c1,64 µg/mL,Active,Active

# Second part, led by results:
MIC (Staphylococcus aureus [1]),Structure (SMILES),Activity (Staphylococcus aureus [2]),Activity (Staphylococcus aureus [3])
16 µg/mL,O=C(O[C@@H]1Cc2ccccc2O[C@H]1c1ccccc1)c1cc(O)c(O)c(O)c1,Active,Active
128 µg/mL,O=C(O[C@@H]1Cc2c(O)cc(O)cc2O[C@@H]1c1cc(O)cc(O)c1)c1cc(O)c(O)c(O)c1,Active,
128 µg/mL,O=C(O[C@@H]1Cc2c(O)cc(O)cc2O[C@@H]1c1cccc(O)c1)c1cc(O)c(O)c(O)c1,Active,
16 µg/mL,O=C(O[C@@H]1Cc2ccccc2O[C@@H]1c1ccccc1)c1cc(O)c(O)c(O)c1,Active,Active
